Among the data in ChEMBL document CHEMBL4387722 are IC50 and inhibition values, retold here.

For test [1], the target named is T1, Tyrosine-protein phosphatase non-receptor type 5 (Homo sapiens, UniProt P54829).
T1 sequence (P54829 whole entry): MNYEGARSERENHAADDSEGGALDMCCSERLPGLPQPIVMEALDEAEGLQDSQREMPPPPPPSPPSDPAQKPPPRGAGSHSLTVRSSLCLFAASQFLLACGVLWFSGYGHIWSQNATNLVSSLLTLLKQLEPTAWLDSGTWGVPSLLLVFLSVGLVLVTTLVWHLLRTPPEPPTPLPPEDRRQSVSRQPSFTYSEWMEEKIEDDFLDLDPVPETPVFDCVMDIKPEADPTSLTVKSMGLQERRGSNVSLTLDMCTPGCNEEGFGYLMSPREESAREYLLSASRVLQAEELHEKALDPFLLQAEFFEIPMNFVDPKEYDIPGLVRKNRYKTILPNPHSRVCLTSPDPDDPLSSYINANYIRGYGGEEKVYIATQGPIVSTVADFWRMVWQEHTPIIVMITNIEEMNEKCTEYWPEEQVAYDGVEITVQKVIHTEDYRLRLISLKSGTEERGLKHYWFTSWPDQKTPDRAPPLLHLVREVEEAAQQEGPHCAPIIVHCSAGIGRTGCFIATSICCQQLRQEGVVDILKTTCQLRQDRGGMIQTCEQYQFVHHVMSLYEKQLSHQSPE
Nature of the test: Inhibition of human PTPN5 expressed in Escherichia coli Rosetta 2 (DE3) using pNPP as substrate after 45 mins by spectrophotometric method.

The target in test [2] is T2, Phosphotyrosine protein phosphatase (Mycobacterium tuberculosis, UniProt A0A045ISB3).
T2 sequence (A0A045ISB3 whole entry): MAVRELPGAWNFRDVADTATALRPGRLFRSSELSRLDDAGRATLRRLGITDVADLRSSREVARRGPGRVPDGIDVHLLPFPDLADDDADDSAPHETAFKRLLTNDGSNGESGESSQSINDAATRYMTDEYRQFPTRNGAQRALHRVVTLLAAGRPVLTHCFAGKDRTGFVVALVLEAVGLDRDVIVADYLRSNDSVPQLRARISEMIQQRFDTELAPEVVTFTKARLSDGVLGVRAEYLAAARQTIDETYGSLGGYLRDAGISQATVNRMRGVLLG
Nature of the test: Inhibition of Mycobacterium tuberculosis His-tagged PtpB expressed in Escherichia coli Rosetta 2 (DE3) using pNPP as substrate after 30 mins by spectrophotometric method.

Test [3] has as its system Mycobacterium tuberculosis. Nature of the test: Antitubercular activity against Mycobacterium tuberculosis H37Rv after 5 days at 200 uM relative to control. It is filed as functional. Particulars: 120 h. The gist of the method: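 M. tuberculosis grown in liquid culture with compound at a fixed 200 μM for 5 days. Growth inhibition expressed as percent of control.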
In test [4] the target is T3, Tyrosine-protein phosphatase non-receptor type 2 (Homo sapiens, UniProt P17706).
T3 sequence (P17706 whole entry): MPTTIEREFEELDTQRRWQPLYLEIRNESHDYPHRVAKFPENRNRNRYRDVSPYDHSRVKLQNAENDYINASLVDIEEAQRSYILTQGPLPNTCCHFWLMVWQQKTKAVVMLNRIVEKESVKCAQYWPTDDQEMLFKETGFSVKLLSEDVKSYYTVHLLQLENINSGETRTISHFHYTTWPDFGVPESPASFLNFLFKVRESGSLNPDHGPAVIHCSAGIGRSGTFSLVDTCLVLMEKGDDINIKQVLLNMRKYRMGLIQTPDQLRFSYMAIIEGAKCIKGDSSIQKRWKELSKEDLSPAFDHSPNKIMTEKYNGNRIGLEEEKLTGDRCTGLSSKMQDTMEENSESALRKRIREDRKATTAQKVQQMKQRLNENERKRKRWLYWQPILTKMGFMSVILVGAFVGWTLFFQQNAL
Nature of the test: Inhibition of human PTPN2 expressed in Escherichia coli Rosetta 2 (DE3) using pNPP as substrate after 45 mins by spectrophotometric method.

The target in test [5] is T4, Tyrosine-protein phosphatase non-receptor type 1 (Homo sapiens, UniProt P18031).
T4 sequence (P18031 whole entry): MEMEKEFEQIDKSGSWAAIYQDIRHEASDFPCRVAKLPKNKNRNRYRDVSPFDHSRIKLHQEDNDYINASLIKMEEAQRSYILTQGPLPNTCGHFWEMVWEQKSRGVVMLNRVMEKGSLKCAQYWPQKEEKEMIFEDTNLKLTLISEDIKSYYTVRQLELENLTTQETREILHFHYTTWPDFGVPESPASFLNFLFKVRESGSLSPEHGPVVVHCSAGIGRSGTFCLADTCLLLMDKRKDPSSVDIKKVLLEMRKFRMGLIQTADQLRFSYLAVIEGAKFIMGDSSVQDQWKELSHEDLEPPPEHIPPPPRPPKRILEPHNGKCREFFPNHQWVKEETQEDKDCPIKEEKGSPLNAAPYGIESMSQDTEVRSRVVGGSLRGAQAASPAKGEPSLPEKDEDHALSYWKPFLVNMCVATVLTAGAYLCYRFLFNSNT
Nature of the test: Inhibition of human PTPN1 expressed in Escherichia coli Rosetta 2 (DE3) using pNPP as substrate after 45 mins by spectrophotometric method.

pIC50: −log10 of the molar value.

Broadly, the pIC50 is the negative decadic logarithm of the IC50, by convention in mol/L. A higher pIC50 goes with a low IC50. A word on the inhibition: it is the drop in the measured response relative to a control, in per cent. Take `O=[N+]([O-])c1ccccc1S(=O)(=O)Nc1ccc(-c2nc3cc(NS(=O)(=O)c4ccccc4[N+](=O)[O-])ccc3o2)cc1`: the pIC50 in test [1] was 4.54; in test [2], 5.00; in test [4], 4.55; in test [5], 4.55. The molecule further yielded an inhibition at 200 µM in test [3] of 39%.

Consider `Cc1cccc(S(=O)(=O)Nc2ccc(-c3nc4cc(NS(=O)(=O)c5cccc(C)c5)ccc4o3)cc2)c1`, for which the pIC50 in test [1] is 4.80; in test [2] it was 5.24; in test [4] it was 4.77; in test [5], 4.89. The molecule also registered an inhibition at 200 µM in test [3] of 0%.

With `O=S(=O)(Nc1ccc2oc(-c3ccc(NS(=O)(=O)c4ccc(Cl)s4)cc3)nc2c1)c1ccc2ccccc2c1`, the negative-log IC50 (pIC50) in test [1] is 5.11; in test [2], 5.27; in test [4] it was 5.13; in test [5] it was 5.10. The same molecule showed an inhibition at 200 µM in test [3] of 0%.

Regarding `COc1ccccc1S(=O)(=O)Nc1ccc(-c2nc3cc(NS(=O)(=O)c4ccccc4OC)ccc3o2)cc1`, the pIC50 in test [1] is 4.72; in test [2], 5.06; in test [4], 4.68; in test [5], 4.92. The same molecule showed an inhibition at 200 µM in test [3] of 12%.

For the molecule `Cc1ccccc1S(=O)(=O)Nc1ccc(-c2nc3cc(NS(=O)(=O)c4ccccc4C)ccc3o2)cc1`, the pIC50 is 4.85 in test [1], 5.31 in test [2], 4.74 in test [4] and 4.92 in test [5]. In addition, at 200 µM the inhibition in test [3] was 0%.

Take `COc1cccc(S(=O)(=O)Nc2ccc(-c3nc4cc(NS(=O)(=O)c5cccc(OC)c5)ccc4o3)cc2)c1`: the pIC50 in test [1] was 4.66; in test [2] it was 5.03; in test [4] it was 4.80; in test [5] it was 4.74. This molecule registered an inhibition at 200 µM in test [3] of 0%.

With `O=S(=O)(Nc1ccc(-c2nc3cc(NS(=O)(=O)c4ccc5nsnc5c4)ccc3o2)cc1)c1ccc2nsnc2c1`, the pIC50 in test [1] was 4.96; in test [2], 5.19; in test [4] it was 4.96; in test [5] it was 5.10. Besides, 200 µM produced 0% inhibition in test [3].

As for `O=S(=O)(Nc1ccc(-c2nc3cc(NS(=O)(=O)c4cccc5nonc45)ccc3o2)cc1)c1ccc(Cl)s1`, the pIC50 in test [1] is 4.72; in test [2], 5.07; in test [4], 4.60; in test [5], 4.80. Also, testing at 200 µM in test [3] gave an inhibition of 14%.

With `O=S(=O)(Nc1ccc(-c2nc3cc(NS(=O)(=O)c4ccc(Cl)s4)ccc3o2)cc1)c1cccs1`, the pIC50 in test [1] is 5.03; in test [2], 5.47; in test [4] it was 5.02; in test [5] it was 5.31. Besides, in test [3], 200 µM produced 0% inhibition.

Turning to `O=[N+]([O-])c1cc(S(=O)(=O)Nc2ccc(-c3nc4cc(NS(=O)(=O)c5ccc(Cl)s5)ccc4o3)cc2)ccc1Cl`, the pIC50 in test [1] is 4.82; in test [2] it was 5.40; in test [4], 4.74; in test [5], 5.10. For the same molecule, the inhibition at 200 µM in test [3] was found to be 29%.

`O=S(=O)(Nc1ccc2oc(-c3ccc(NS(=O)(=O)c4ccc(Cl)s4)cc3)nc2c1)c1ccc(Br)cc1`: the pIC50 in test [1] was 4.92; in test [2], 5.39; in test [4] it was 4.85; in test [5], 5.16. The inhibition at 200 µM in test [3] turned out to be 28%.

For `O=S(=O)(Nc1ccc(-c2nc3cc(NS(=O)(=O)c4ccc(Cl)s4)ccc3o2)cc1)c1ccc(Cl)s1`, the negative-log IC50 (pIC50) is 4.82 in test [1], 5.64 in test [2], 4.60 in test [4] and 4.96 in test [5]. The molecule also gave an inhibition at 200 µM in test [3] of 41%.

`O=S(=O)(Nc1ccc(-c2nc3cc(NS(=O)(=O)c4ccccc4Cl)ccc3o2)cc1)c1ccccc1Cl`: the negative logarithm of the IC50 (pIC50) in test [1] is 4.77; in test [2], 5.19; in test [4], 4.66; in test [5], 4.80. The same molecule had an inhibition at 200 µM in test [3] of 0%.

`O=S(=O)(Nc1ccc2oc(-c3ccc(NS(=O)(=O)c4cccc5ccccc45)cc3)nc2c1)c1ccc(Cl)s1`: the pIC50 in test [1] is 5.04; in test [2], 5.57; in test [4] it was 4.82; in test [5] it was 5.27. In test [3], this molecule yielded an inhibition at 200 µM of 0%.

On to `COc1ccc(Cl)cc1S(=O)(=O)Nc1ccc2oc(-c3ccc(NS(=O)(=O)c4ccc(Cl)s4)cc3)nc2c1`, for which the pIC50 in test [1] is 4.96; in test [2] it was 5.19; in test [4], 5.04; in test [5], 5.00. In test [3], the inhibition at 200 µM was 39%.

On to `COc1ccc(S(=O)(=O)Nc2ccc(-c3nc4cc(NS(=O)(=O)c5ccc(OC)cc5)ccc4o3)cc2)cc1`, for which the pIC50 in test [1] is 4.82; in test [2] it was 4.92; in test [4], 4.80; in test [5] it was 4.85. The molecule further returned an inhibition at 200 µM in test [3] of 0%.

In the case of `O=S(=O)(Nc1ccc2oc(-c3ccc(NS(=O)(=O)c4ccc(Cl)s4)cc3)nc2c1)c1ccc2ncsc2c1`, the pIC50 in test [1] was 4.96; in test [2], 5.44; in test [4] it was 5.03; in test [5], 4.92. In test [3], this molecule showed an inhibition at 200 µM of 50%.

Take `COc1ccc(S(=O)(=O)Nc2ccc(-c3nc4cc(NS(=O)(=O)c5ccc(Cl)s5)ccc4o3)cc2)cc1`: the pIC50 in test [1] was 4.80; in test [2], 4.96; in test [4] it was 4.80; in test [5], 4.96. In test [3], this molecule yielded an inhibition at 200 µM of 25%.

With `COc1ccc(S(=O)(=O)Nc2ccc3oc(-c4ccc(NS(=O)(=O)c5ccc(Cl)s5)cc4)nc3c2)cc1`, the negative logarithm of the IC50 (pIC50) in test [1] was 4.80; in test [2], 5.02; in test [4], 4.62; in test [5] it was 4.92. Moreover, in test [3], the inhibition at 200 µM turned out to be 41%.

For the molecule `O=S(=O)(Nc1ccc(-c2nc3cc(NS(=O)(=O)c4ccc(Cl)s4)ccc3o2)cc1)c1ccc2ccccc2c1`, the negative logarithm of the IC50 (pIC50) is 4.96 in test [1], 5.41 in test [2], 4.89 in test [4] and 5.16 in test [5]. In test [3], the inhibition at 200 µM worked out at 0%.
